The record followed here is PubChem BioAssay AID504325 (Broad Institute, 2011).

Assay [1] is described as follows: viability loss of control HMLE line – cell-based, dry powder, set 2, counter-screen for breast cancer stem cell project, dose response (AID 504325). Particulars: HMLE_sh_eGFP viability, CellTiter-Glo luminescence, 72 h; at 30 µM (top of the series). Summed up: (§1)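 System: HMLE_sh_eGFP cells | Input: 2000 HMLE_sh_eGFP cells per well | Medium: Serum-free culture medium | Schedule: About 72 h compound exposure at 37 °C | Technique: CellTiter-Glo ATP luminescence | Benchmarks: DMSO-only neutral wells and puromycin positive wells on each plate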

Assay [2] concerns HMLE_sh_eGFP viability, CellTiter-Glo luminescence, 72 h. The assay is described as above. The method, boiled down:
as §1

Inconclusive results are not listed. Calls of active or inactive are those of the source.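 How the source made its calls: active means every replicate test active, with falling signal and half-maximal potency at or below ten times the top dose; inconclusive means replicate tests give conflicting calls; inactive means all tests inactive, or signal shifts the wrong way.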

For `O=C(C#Cc1ccccc1)NC1=NCCS1`, the activity change, negative = cytotoxic in assay [1] is 9.83% (inactive).

As to `O=C(N/N=C/c1ccc[nH]1)C1Cc2ccccc2O1` (configuration not stated), the activity change, negative = cytotoxic in assay [1] was -1.79% (inactive).

`COc1ccc(/C=C/C(=O)NC2=NCCS2)c(OC)c1OC`: the activity change, negative = cytotoxic in assay [1] is -0.513% (inactive).

As to `CC(=O)Oc1ccccc1/C=C/C(=O)NC1=NCCS1`, in assay [1], the activity change, negative = cytotoxic is 0.09% (inactive).

On to `Cc1ccccc1/C=C/C(=O)NC1=NCCS1`, for which the activity change, negative = cytotoxic in assay [1] is 6.57% (inactive).

With `CC(=O)Oc1ccc(/C=C/C(=O)NC2=NCCS2)cc1`, the activity change, negative = cytotoxic in assay [1] is -11.6% (inactive).

For the compound `O=C(/C=C/c1cc(Cl)ccc1Cl)NC1=NCCS1`, in assay [1], the activity change, negative = cytotoxic was 3.58% (inactive).

For the compound `Cc1csc(NC(=O)c2ccc(COc3ccccc3)o2)n1`, the AC50 (in general, the midpoint of the concentration-response curve, whichever way the signal moves) in assay [2] is 13.3 µM.

On to `CC(C)(C)c1ccc2c(c1)OC(C(=O)N/N=C/c1ccc[nH]1)CO2` (configuration not stated), for which the AC50 in assay [2] was 15 µM.

For `Cn1c(C(=O)NC2=NCCS2)cc2ccccc21`, the activity change, negative = cytotoxic in assay [1] was 6.92% (inactive).

For the compound `O=C(COc1ccc(Cl)cc1Cl)N/N=C/c1cnc[nH]1`, the activity change, negative = cytotoxic in assay [1] is -6.28% (inactive).

As to `CC(C)(C)c1ccc2c(c1)OC(C(=O)NN)CO2` (configuration not stated), the activity change, negative = cytotoxic in assay [1] was 15.8% (inactive).

Take `O=C(COc1ccc(Cl)cc1Cl)N/N=C/c1ccco1`: the activity change, negative = cytotoxic in assay [1] is 5.52% (inactive).

In the case of `O=C(O)c1ccc(COc2ccccc2)o1`, the activity change, negative = cytotoxic in assay [1] is 1.43% (inactive).

For the compound `Cc1ccccc1NCC(=O)N/N=C/c1ccc[nH]1`, in assay [1], the activity change, negative = cytotoxic was 7.91% (inactive).

On to `O=C(/C=C/c1ccc(F)cc1)NC1=NCCS1`, for which the activity change, negative = cytotoxic in assay [1] was -0.331% (inactive).

Take `COc1ccc(CCC(=O)N/N=C/c2ccc[nH]2)cc1`: the activity change, negative = cytotoxic in assay [1] is -0.101% (inactive).

Turning to `O=C(COc1ccccc1F)N/N=C/c1ccc[nH]1`, in assay [1], the activity change, negative = cytotoxic is 1.58% (inactive).

Turning to `O=C(CCc1ccccc1)NC1=NCCS1`, the activity change, negative = cytotoxic in assay [1] was 4.67% (inactive).

As for `O=C(NC1=NCCS1)c1ccc(COc2ccccc2)o1`, in assay [1], the activity change, negative = cytotoxic is 12.9% (inactive).

For the compound `O=C(COc1c(Cl)cc(Cl)cc1Cl)N/N=C/c1ccc[nH]1`, the AC50 in assay [2] was 27.6 µM.

Consider `Cc1ccc(/C=N/NC(=O)COc2ccc(Cl)cc2Cl)[nH]1`, for which the AC50 in assay [2] was 16.9 µM.

Take `O=C(COc1ccc(Cl)cc1Cl)N/N=C/c1cccs1`: in assay [1], the activity change, negative = cytotoxic is 13.7% (inactive).

For `Cc1csc(NC(=O)/C=C/c2ccc(C(C)C)cc2)n1`, the half-maximal activity concentration (AC50) in assay [2] was 2.83 µM.

For `COc1ccc(/C=C/C(=O)NC2=NCCS2)cc1OC`, the activity change, negative = cytotoxic in assay [1] is -1.05% (inactive).

For the compound `O=C(N/N=C/c1ccc[nH]1)c1cc2ccccc2o1`, the activity change, negative = cytotoxic in assay [1] is 13.1% (inactive).

On to `NNC(=O)COc1ccc(Cl)cc1Cl`, for which the activity change, negative = cytotoxic in assay [1] is -3.9% (inactive).

For the compound `COc1ccc(OC)c(/C=C/C(=O)NC2=NCCS2)c1`, in assay [1], the activity change, negative = cytotoxic is 2.36% (inactive).

Turning to `COc1ccc(/C=C/C(=O)NC2=NCCS2)c(OC)c1`, the activity change, negative = cytotoxic in assay [1] is 3.11% (inactive).

Regarding `CC(C)c1ccc(/C=C/C(=O)NC2=NCCS2)cc1`, in assay [2], the AC50 is 8.92 µM.

In the case of `CC(Oc1ccc(F)cc1Cl)C(=O)N/N=C/c1ccc[nH]1` (configuration not stated), the activity change, negative = cytotoxic in assay [1] was 16.8% (inactive).

Regarding `Cc1ccccc1OCC(=O)N/N=C/c1ccc[nH]1`, in assay [1], the activity change, negative = cytotoxic was 5.25% (inactive).

Turning to `O=Cc1ccc[nH]1`, the activity change, negative = cytotoxic in assay [1] is 7.66% (inactive).

As for `O=C(COc1ccc(Cl)cc1Cl)N/N=C/c1ccc[nH]1`, the activity change, negative = cytotoxic in assay [1] is -54.1% (inactive).

For the compound `O=C(COc1ccc(Cl)cc1)N/N=C/c1ccc[nH]1`, in assay [1], the activity change, negative = cytotoxic was 10.5% (inactive).

As for `N#Cc1ccccc1OCC(=O)N/N=C/c1ccc[nH]1`, the activity change, negative = cytotoxic in assay [1] is -7.45% (inactive).

`Cn1cncc1/C=N/NC(=O)COc1ccc(Cl)cc1Cl`: the AC50 in assay [2] is 18.9 µM.

Consider `CC(C)c1ccc(/C=C/C(=O)Nc2ccccc2)cc1`, for which the half-maximal activity concentration (AC50) in assay [2] was 3.28 µM.

Turning to `CC(C)c1ccc(/C=C/C(=O)O)cc1`, the activity change, negative = cytotoxic in assay [1] is 16.2% (inactive).

`CCNC(=O)/C=C/c1ccc(C(C)C)cc1`: in assay [1], the activity change, negative = cytotoxic was 7.1% (inactive).

Turning to `COc1cc(/C=C/C(=O)NC2=NCCS2)cc(OC)c1OC`, the activity change, negative = cytotoxic in assay [1] is 0.088% (inactive).

`O=C(/C=C/c1ccccc1)NC1=NCCS1`: the activity change, negative = cytotoxic in assay [1] was -4.89% (inactive).
